Series [1] addresses Beta-2 adrenergic receptor (Cavia porcellus, UniProt Q8K4Z4). Briefly: Agonist activity at adrenergic beta2 receptor in guinea pig trachea assessed as inhibition of electrically-stimulated contraction. Type of series: functional.
Series [2] deals with Liver microsomes. Briefly: Metabolic stability in human liver microsomes with 125 pmol/mL P450 assessed as compound turnover ratio at 5 uM after 30 mins by LC-MS method relative to verapamil. It counts as ADME, Microsome. To be noted: 0.5 h. A general note: Microsomes from liver hold many membrane-bound enzymes, among them those of drug oxidation.
Series [3] has as its target Beta-3 adrenergic receptor (Homo sapiens, UniProt P13945). Description: Agonist activity at human adrenergic beta3 receptor expressed in CHO cells assessed as cAMP accumulation. Type of series: functional, cell-based. (cAMP levels reflect the balance of adenylyl cyclase and phosphodiesterase activity.)
For series [4], the target named is Beta-1 adrenergic receptor (Homo sapiens, UniProt P08588). Briefly: Agonist activity at human adrenergic beta1 receptor expressed in CHO cells assessed as cAMP accumulation. Type of series: functional, cell-based.
Beta-1 adrenergic receptor, sequence (P08588 whole entry): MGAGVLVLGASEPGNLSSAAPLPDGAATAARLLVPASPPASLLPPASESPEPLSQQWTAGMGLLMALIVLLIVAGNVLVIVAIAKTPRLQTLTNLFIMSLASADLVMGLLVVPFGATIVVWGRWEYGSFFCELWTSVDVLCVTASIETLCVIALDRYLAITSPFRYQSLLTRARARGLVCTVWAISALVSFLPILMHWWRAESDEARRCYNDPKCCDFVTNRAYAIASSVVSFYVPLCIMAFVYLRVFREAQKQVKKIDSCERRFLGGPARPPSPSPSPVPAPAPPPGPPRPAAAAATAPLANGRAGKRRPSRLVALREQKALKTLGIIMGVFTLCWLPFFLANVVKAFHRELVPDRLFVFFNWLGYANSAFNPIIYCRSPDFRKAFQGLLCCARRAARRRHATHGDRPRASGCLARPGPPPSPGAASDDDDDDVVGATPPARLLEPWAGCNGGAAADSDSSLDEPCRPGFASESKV
Series [5] addresses Beta-2 adrenergic receptor (Homo sapiens, UniProt P07550). Briefly: Agonist activity at human adrenergic beta2 receptor expressed in CHO cells assessed as cAMP accumulation. It counts as functional, cell-based.
Series [6] relates to Cavia porcellus. Description: Bronchodilatory activity against histamine-induced bronchospasm in guinea pig administered via nebulizer. Type of series: functional. In outline: (§1)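 Guinea pigs; agonist given as nebulised solution in dimethyl acetamide-saline vehicle at EC90 dose or 10-fold EC90 dose. Duration expressed as time to 50% recovery.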
Series [7] is described as follows: Oral bioavailability in Beagle dog at 0.25 mg/kg by LC-MS/MS. It counts as ADME, organism-based, Canis lupus familiaris. To be noted: in vivo. An outline of the steps: (§2)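 Female beagle dogs (n = 2), fasted 18 h, crossover design. Oral 0.25 mg base/kg by gavage in DMSO-PEG 200-distilled water (5:30:65); iv 0.052 mg base/kg via cephalic vein in DMSO-PEG 200-saline (10:45:45). Jugular blood sampled 0.03 (iv only) to 8 h. Plasma assayed by LC–MS/MS; noncompartmental parameters.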

Series [8] is described as follows: Cmax in Beagle dog at 0.25 mg/kg, po by LC-MS/MS. It counts as ADME, organism-based, Canis lupus familiaris. The arrangement: dose 0.25 mg/kg, route oral. To be noted: in vivo. An outline of the steps: as §2
Series [9] is described as follows: Half life in Beagle dog at 0.052 mg/kg, iv by LC-MS/MS. It counts as ADME, organism-based, Canis lupus familiaris. The arrangement: dose 0.052 mg/kg, route intravenous. Particulars: in vivo. In outline:
as §2

The nature of series [10]: Volume of distribution at steady state in Beagle dog at 0.052 mg/kg, iv by LC-MS/MS. Type of series: ADME, organism-based, Canis lupus familiaris. Set-up: dose 0.052 mg/kg, route intravenous. Particulars: in vivo, read-out: Vdss. In outline:
as §2

Series [11] is described as follows: Plasma clearance in Beagle dog at 0.052 mg/kg, iv by LC-MS/MS. It counts as ADME, organism-based, Canis lupus familiaris. The arrangement: dose 0.052 mg/kg, route intravenous. An outline of the steps: as §2
Series [12] is described as follows: Oral bioavailability in Han Wistar rat at 2.0 mg/kg by LC-MS/MS. It counts as ADME, organism-based. Particulars: in vivo. In outline: (§3)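 Male Han Wistar rats, fasted 18 h. Oral dose 2.0 mg base/kg by gavage in DMSO-PEG 200-distilled water (5:30:65); iv dose 0.25 mg base/kg via tail vein in DMSO-PEG 200-saline (10:45:45). Blood sampled 0.03 (iv only) to 8 h post dose, n = 2 animals/time-point. Plasma assayed by LC–MS/MS; parameters from noncompartmental analysis.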

A short description of series [13]: Volume of distribution at steady state in Han Wistar rat at 0.25 mg/kg, iv by LC-MS/MS. It counts as ADME, organism-based. Set-up: dose 0.25 mg/kg, route intravenous. To be noted: in vivo, read-out: Vdss. An outline of the steps: as §3
The nature of series [14]: Half life in Han Wistar rat at 0.25 mg/kg, iv by LC-MS/MS. The arrangement: dose 0.25 mg/kg, route intravenous. Type of series: ADME, organism-based. To be noted: in vivo. An outline of the steps: as §3
Series [15] is described as follows: Plasma clearance in Han Wistar rat at 0.25 mg/kg, iv by LC-MS/MS. Type of series: ADME, organism-based. Set-up: dose 0.25 mg/kg, route intravenous. An outline of the steps:
as §3

The subject of series [16] is Cavia porcellus. Briefly: Bronchodilatory activity against histamine-induced bronchospasm in guinea pig assessed as time taken for 50% recovery of bronchospasm at EC90 administered via nebulizer. Type of series: functional. An outline of the steps:
as §1

Series [17] deals with Cavia porcellus. Briefly: Bronchodilatory activity against histamine-induced bronchospasm in guinea pig assessed as time taken for 50% recovery of bronchospasm at 10-fold EC90 administered via nebulizer. Type of series: functional. An outline of the steps:
as §1

The nature of series [18]: Stability of the compound in solid state at 4 degC after 18 days. Type of series: physicochemical. To be noted: 432 h.
The test system of series [19] is Liver microsomes. Description: Metabolic stability of the compound in human liver microsomes assessed as formation of N-({[3-(4-{[6-({(2R)-2-Hydroxy-2-[4-hydroxy-3-(hydroxy methyl)phenyl]ethyl}amino) hexyl]oxy}butyl)phenyl]amino} carbonyl)glycine acetate. It counts as ADME, Microsome. An outline of the steps:
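Incubated at 25 µM with human liver microsomes (and hepatocytes). Samples mixed with equal volume acetonitrile, centrifuged; supernatant analysed by reverse-phase gradient LC with electrospray MS detection for metabolites.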

A short description of series [20]: Stability of the compound in methanol assessed as formation of methyl ester of N-({[3-(4-{[6-({(2R)-2-Hydroxy-2-[4-hydroxy-3-(hydroxy methyl)phenyl]ethyl}amino) hexyl]oxy}butyl)phenyl]amino} carbonyl)glycine acetate.

Beta-3 adrenergic receptor, sequence (P13945 whole entry): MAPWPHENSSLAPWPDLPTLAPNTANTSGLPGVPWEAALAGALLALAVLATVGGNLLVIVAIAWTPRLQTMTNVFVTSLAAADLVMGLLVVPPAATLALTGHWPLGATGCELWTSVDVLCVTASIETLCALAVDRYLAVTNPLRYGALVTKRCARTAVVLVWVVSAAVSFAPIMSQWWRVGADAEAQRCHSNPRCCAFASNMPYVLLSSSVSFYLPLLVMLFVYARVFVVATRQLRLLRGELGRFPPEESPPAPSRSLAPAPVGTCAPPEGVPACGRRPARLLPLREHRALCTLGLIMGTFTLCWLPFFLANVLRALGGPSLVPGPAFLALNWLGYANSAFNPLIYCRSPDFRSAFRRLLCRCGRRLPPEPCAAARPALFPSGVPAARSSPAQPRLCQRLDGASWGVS
Beta-2 adrenergic receptor (Homo sapiens, UniProt P07550), sequence (P07550 whole entry): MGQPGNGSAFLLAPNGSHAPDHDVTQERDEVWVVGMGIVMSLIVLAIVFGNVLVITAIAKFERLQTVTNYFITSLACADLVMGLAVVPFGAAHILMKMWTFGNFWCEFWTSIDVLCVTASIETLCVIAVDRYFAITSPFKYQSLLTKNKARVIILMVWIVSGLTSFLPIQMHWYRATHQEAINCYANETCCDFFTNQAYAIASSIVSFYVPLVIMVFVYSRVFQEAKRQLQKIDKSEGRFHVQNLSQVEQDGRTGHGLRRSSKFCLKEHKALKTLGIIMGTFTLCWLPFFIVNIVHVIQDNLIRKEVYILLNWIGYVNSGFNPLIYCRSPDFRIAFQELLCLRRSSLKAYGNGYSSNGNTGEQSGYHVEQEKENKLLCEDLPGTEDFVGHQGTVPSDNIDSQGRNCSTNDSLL
Beta-2 adrenergic receptor (Cavia porcellus, UniProt Q8K4Z4), sequence (Q8K4Z4 whole entry): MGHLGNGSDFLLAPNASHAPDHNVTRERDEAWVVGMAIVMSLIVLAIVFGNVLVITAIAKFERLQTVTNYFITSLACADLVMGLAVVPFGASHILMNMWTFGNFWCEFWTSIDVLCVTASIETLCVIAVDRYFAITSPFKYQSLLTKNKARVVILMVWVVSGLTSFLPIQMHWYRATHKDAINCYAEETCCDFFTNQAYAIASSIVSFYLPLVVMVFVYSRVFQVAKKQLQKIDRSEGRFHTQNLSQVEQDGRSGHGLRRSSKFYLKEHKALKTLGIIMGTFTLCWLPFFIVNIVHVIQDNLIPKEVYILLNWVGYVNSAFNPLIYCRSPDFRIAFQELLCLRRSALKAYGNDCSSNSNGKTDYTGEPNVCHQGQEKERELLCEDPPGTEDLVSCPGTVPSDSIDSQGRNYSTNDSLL

As a reminder, the EC50 is the concentration giving half of the maximal effect. Consider `CC(=O)O.O=C1CN(c2cccc(CCCCOCCCCCCNC[C@H](O)c3ccc(O)c(CO)c3)c2)C(=O)N1`, for which the EC50 in series [1] was 2.51 nM; in [3], 316 nM; in [4] it was 200 nM; in series [5] it was 2.51 nM. Also, in the series with Liver microsomes [2], the Ratio stood at 0.4.
For the compound `O=c1cc[nH]c(=O)n1-c1cccc(CCCCOCCCCCCNC[C@H](O)c2ccc(O)c(CO)c2)c1` [listing 1 of 2 here], in [1], the concentration for a half-maximal effect (EC50) was 0.2 nM.
Broadly, the EC90 is the concentration needed for an effect of 90%. Read a low EC90 as greater potency. On to `OCc1cc(C(O)CNCCCCCCOCCCCc2ccccc2)ccc1O` (stereo unspecified) [SALMETEROL], for which, in the series on Cavia porcellus [6], the EC90 was 50000 nM. Besides, the EC50 in [1] is 5.01 nM.
For the compound `CC(=O)O.O=C1CN(Cc2cccc(CCCCOCCCCCCNC[C@H](O)c3ccc(O)c(CO)c3)c2)C(=O)N1`, in the series with Liver microsomes [2], the Ratio was 0.75. The results for the EC50 in [3], in series [4] and in [5] were 63.1 nM, 79.4 nM and 0.631 nM, respectively.
Consider `O=C1NC(=O)N(Cc2cccc(CCCCOCCCCCCNC[C@H](O)c3ccc(O)c(CO)c3)c2)C1=O`, for which the EC50 in series [3] was 25.1 nM; in series [4] it was 50.1 nM; in [5], 0.794 nM.
Regarding `O=C1CNC(=O)N1c1ccccc1CCCCOCCCCCCNC[C@H](O)c1ccc(O)c(CO)c1`, the Ratio in the series on Liver microsomes [2] worked out at 0.46. Further, the EC50 is 200 nM in series [3], 200 nM in series [4] and 2.51 nM in series [5].
Regarding `CC(=O)O.O=C1CNC(=O)N1c1ccc(CCCCOCCCCCCNC[C@H](O)c2ccc(O)c(CO)c2)cc1`, the Ratio in the series with Liver microsomes [2] is 0.3. Besides, the EC50 in [3] is 31.6 nM; in series [4], 79.4 nM; in series [5], 2 nM.
On the same counts, the results for `CC(=O)O.CC1(C)NC(=O)N(c2cccc(CCCCOCCCCCCNC[C@H](O)c3ccc(O)c(CO)c3)c2)C1=O` are 0.48, 63.1 nM, 200 nM and 0.794 nM.
In general, bioavailability refers to dose-corrected exposure relative to a reference, in per cent. Low readings indicate little systemic uptake, high ones much systemic uptake. Usually Cmax stands for the peak of the concentration-time curve. A word on the half-life: it is the time in which the quantity being followed falls by half. Read a high half-life as slow decline. The term clearance denotes a measure of how efficiently the substance is removed, as volume per time. Higher therefore signals a high capacity for elimination. Take `CC(=O)O.O=C1CNC(=O)N1c1cccc(CCCCOCCCCCCNC[C@H](O)c2ccc(O)c(CO)c2)c1`: the concentration for an effect of 90% (EC90) in the series on Cavia porcellus [6] came out at 25000 nM. For the same compound, the bioavailability in [7] turned out to be 5%; in series [12], 2%. For the same compound, the highest concentration (Cmax) in [8] was determined as 12 ng/mL. The half-life in series [9] is 2 h; in [14], 0.3 h. Also, the Vd in [10] is 0.8 L/kg; in [13] it was 2 L/kg. For the same compound, the clearance stood at 13 mL/min/kg in series [11] and 120 mL/min/kg in series [15]. Moreover, the half-maximal effective concentration (EC50) is 0.794 nM in series [1], 100 nM in [3], 79.4 nM in series [4] and 0.631 nM in [5]. Moreover, the Ratio in the series with Liver microsomes [2] came to 0.86. For the same compound, the Time in the series with Cavia porcellus [16] is 12 h; with Cavia porcellus [17], 18 h. Further, the Stability entry (in series [18]; with Liver microsomes [19]; in series [20]) was “Unstable” in each case.
On to `O=c1cc[nH]c(=O)n1-c1cccc(CCCCOCCCCCCNC[C@H](O)c2ccc(O)c(CO)c2)c1` [listing 2 of 2 here], for which the results for the concentration for a half-maximal effect (EC50) in [3], in series [4] and in series [5] were 398 nM, 251 nM and 0.794 nM, respectively.
Turning to `O=C(O)CNC(=O)Nc1cccc(CCCCOCCCCCCNC[C@H](O)c2ccc(O)c(CO)c2)c1` [listing 1 of 2 here], the EC50 in series [1] was 1 nM.
For the compound `O=C(O)CNC(=O)Nc1cccc(CCCCOCCCCCCNC[C@H](O)c2ccc(O)c(CO)c2)c1` [listing 2 of 2 here], in the series on Liver microsomes [2], the Ratio was determined as 0.55. Further, the figures for the 50% effective concentration (EC50) in [3], in series [4] and in series [5] were 100 nM, 126 nM and 1 nM, respectively.
As to `CC(=O)O.NC(=O)CN1C(=O)CN(c2cccc(CCCCOCCCCCCNC[C@H](O)c3ccc(O)c(CO)c3)c2)C1=O`, the Ratio with Liver microsomes [2] worked out at 0.91. Besides, the results for the EC50 in series [3], in [4] and in series [5] were 79.4 nM, 158 nM and 0.251 nM, respectively.
Take `O=c1ccn(-c2cccc(CCCCOCCCCCCNC[C@H](O)c3ccc(O)c(CO)c3)c2)c(=O)[nH]1`: the EC50 was 50.1 nM in series [3], 50.1 nM in series [4] and 1.26 nM in series [5].
Turning to `CC(=O)O.O=C1CNC(=O)N1Cc1cccc(CCCCOCCCCCCNC[C@H](O)c2ccc(O)c(CO)c2)c1`, in the series with Liver microsomes [2], the Ratio worked out at 1.62. The figures for the half-maximal effective concentration (EC50) in series [3], in [4] and in series [5] were 39.8 nM, 126 nM and 1.26 nM, respectively.

The values above are taken from ChEMBL document CHEMBL1811800, “The discovery of long-acting saligenin β₂ adrenergic receptor agonists incorporating hydantoin or uracil rings” (Bioorg Med Chem, 2011).
